Key:
[1] = biological target: T1, Steroid 17-alpha-hydroxylase/17,20 lyase (Homo sapiens, UniProt P05093); assay: Inhibition of human CYP17 expressed in Escherichia coli coexpressed with cytochrome P450 reductase
T1 sequence (P05093 whole entry): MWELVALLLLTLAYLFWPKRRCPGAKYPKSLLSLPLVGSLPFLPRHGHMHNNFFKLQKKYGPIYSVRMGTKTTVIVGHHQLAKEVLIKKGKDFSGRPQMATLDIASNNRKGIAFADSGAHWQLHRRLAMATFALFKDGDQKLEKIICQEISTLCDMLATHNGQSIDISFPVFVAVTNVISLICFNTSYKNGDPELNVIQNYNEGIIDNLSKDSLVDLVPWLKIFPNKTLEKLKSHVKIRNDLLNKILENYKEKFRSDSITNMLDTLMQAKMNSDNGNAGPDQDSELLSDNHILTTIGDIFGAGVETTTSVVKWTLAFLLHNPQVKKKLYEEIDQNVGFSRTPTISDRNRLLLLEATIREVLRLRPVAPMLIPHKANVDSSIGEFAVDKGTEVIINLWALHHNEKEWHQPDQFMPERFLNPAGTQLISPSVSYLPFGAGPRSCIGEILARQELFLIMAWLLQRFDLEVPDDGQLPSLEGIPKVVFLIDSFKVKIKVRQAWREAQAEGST
In short: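 Enzyme source: 50,000g sediment from homogenized E. coli coexpressing human CYP17 and cytochrome P450 reductase. Substrate progesterone (25 µM as printed), NADPH cofactor.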

CYP3A4 = CYP3A4 (Homo sapiens, UniProt P08684); assay: Inhibition of hepatic CYP3A4 expressed in insect microsomes at 1 uM; type: ADME, Microsome
In short: (§1)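 Recombinant human enzymes from baculovirus-infected insect cell microsomes, run per supplier protocol. Test concentration 1 µM; values are means of at least three independent tests, standard deviations under 5%.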

CYP1A2 = biological target: T2, CYP1A2 (Homo sapiens, UniProt P05177); assay: Inhibition of hepatic CYP1A2 expressed in insect microsomes at 1 uM; type: ADME, Microsome; in short: as §1
T2 sequence (P05177 whole entry): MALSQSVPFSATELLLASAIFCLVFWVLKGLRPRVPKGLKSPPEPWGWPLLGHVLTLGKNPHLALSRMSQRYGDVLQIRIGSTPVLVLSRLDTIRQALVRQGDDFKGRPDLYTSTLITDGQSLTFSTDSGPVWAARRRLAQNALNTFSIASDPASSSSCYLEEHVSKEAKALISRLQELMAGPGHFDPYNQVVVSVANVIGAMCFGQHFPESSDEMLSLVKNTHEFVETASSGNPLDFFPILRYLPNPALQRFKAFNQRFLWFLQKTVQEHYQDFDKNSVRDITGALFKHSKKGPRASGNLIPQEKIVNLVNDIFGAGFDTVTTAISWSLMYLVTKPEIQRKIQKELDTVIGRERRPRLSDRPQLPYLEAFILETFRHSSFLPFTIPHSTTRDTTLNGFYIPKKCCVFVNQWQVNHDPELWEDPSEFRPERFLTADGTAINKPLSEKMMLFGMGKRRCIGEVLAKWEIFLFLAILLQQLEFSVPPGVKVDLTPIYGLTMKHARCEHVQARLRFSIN

CYP2D6 = CYP2D6 (Homo sapiens, UniProt P10635); assay: Inhibition of hepatic CYP2D6 expressed in insect microsomes at 1 uM; type: ADME, Microsome; in short: as §1
CYP2B6 = biological target: T3, CYP2B6 (Homo sapiens, UniProt P20813); assay: Inhibition of hepatic CYP2B6 expressed in insect microsomes at 1 uM; type: ADME, Microsome; in short: as §1
T3 sequence (P20813 whole entry): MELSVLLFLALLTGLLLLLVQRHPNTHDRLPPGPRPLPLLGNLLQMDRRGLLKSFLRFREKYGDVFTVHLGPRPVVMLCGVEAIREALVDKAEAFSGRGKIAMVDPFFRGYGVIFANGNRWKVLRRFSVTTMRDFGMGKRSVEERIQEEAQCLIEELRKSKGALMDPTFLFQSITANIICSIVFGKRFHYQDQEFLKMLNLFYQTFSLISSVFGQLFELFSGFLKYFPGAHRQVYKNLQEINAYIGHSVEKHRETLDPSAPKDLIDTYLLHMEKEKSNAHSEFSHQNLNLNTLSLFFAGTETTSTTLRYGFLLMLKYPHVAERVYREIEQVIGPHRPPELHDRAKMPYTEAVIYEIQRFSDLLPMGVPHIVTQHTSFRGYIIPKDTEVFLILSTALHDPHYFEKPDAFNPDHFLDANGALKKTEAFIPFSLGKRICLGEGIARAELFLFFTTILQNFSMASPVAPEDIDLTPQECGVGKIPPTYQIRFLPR

CYP3A4, sequence (P08684 whole entry): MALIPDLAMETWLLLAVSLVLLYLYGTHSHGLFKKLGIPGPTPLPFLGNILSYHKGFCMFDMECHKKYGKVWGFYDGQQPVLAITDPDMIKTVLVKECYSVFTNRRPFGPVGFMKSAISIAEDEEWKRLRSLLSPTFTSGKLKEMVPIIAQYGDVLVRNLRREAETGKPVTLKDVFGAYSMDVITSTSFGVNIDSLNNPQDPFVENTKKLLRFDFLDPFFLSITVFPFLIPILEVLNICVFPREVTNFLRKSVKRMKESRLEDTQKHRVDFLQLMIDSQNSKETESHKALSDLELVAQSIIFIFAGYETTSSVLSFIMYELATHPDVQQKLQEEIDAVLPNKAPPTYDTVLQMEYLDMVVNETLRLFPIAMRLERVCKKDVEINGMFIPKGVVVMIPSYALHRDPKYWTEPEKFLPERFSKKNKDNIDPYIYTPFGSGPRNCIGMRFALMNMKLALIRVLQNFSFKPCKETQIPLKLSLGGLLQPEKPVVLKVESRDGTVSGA
CYP2D6, sequence (P10635 whole entry): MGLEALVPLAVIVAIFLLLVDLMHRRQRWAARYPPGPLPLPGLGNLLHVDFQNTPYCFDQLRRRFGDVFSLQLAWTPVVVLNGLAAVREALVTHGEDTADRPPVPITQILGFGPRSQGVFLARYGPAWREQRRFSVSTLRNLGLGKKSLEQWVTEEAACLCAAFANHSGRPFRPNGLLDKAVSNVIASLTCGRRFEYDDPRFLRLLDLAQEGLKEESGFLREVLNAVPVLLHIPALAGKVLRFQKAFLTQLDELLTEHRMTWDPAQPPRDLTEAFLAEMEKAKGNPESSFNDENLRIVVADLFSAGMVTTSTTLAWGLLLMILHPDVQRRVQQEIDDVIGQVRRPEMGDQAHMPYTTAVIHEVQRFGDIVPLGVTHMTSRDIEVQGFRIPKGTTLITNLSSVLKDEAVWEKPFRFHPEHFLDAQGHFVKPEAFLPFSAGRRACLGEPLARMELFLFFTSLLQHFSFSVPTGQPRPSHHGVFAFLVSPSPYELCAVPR

| SMILES | IC50 [1] | also measured |
| --- | --- | --- |
| CCC(c1ccc(-c2ccc(C#N)cc2)cc1)n1ccnc1 (stereo unspecified) | > 5000 nM | – |
| CC(c1ccc2c(c1)[nH]c1cc(F)ccc12)n1ccnc1 (stereo unspecified) | 118 nM | inhibition at 1 µM (CYP3A4): 75% |
| CCc1ccc(-c2ccc(C(CC)n3ccnc3)cc2)cc1 (stereo unspecified) | 2000 nM | – |
| CC(C)C(c1ccc(-c2ccccc2)cc1)n1ccnc1 (stereo unspecified) | 310 nM | – |
| CCC(c1ccc(-c2ccccc2)cc1)n1ccnc1 (stereo unspecified) | 450 nM | – |
| CC(C)(C)C(c1ccc(-c2ccccc2)cc1)n1ccnc1 (stereo unspecified) | 460 nM | – |
| CCCCC(c1ccc(-c2ccccc2)cc1)n1ccnc1 (stereo unspecified) | 300 nM | – |
| c1ccc(-c2ccc(C(c3ccc(-c4ccccc4)cc3)n3ccnc3)cc2)cc1 | 2300 nM | – |
| CC(c1ccc2c(c1)[nH]c1ccccc12)n1ccnc1 (stereo unspecified) | 282 nM | inhibition at 1 µM (CYP1A2): 99%; inhibition at 1 µM (CYP3A4): 88% |

The next lines start with results.

| IC50 [1] | SMILES | also measured |
| --- | --- | --- |
| 1400 nM | C=CC(c1ccc(-c2ccccc2)cc1)n1ccnc1 (stereo unspecified) | – |
| 1100 nM | CC(c1ccc(-c2ccc(F)cc2)cc1)n1ccnc1 (stereo unspecified) | – |
| 580 nM | CCCC(c1ccc(-c2ccccc2)cc1)n1ccnc1 (stereo unspecified) | – |
| > 5000 nM | CCC(c1ccc(-c2ccc(N(CC)CC)cc2)cc1)n1ccnc1 (stereo unspecified) | – |
| 910 nM | CC(c1ccc(-c2ccccc2)cc1)n1ccnc1 (stereo unspecified) | – |
| 2100 nM | CC(C)CC(c1ccc(-c2ccccc2)cc1)n1ccnc1 (stereo unspecified) | – |
| 3100 nM | CCC(c1ccc(-c2ccc(SC)cc2)cc1)n1ccnc1 (stereo unspecified) | – |
| > 5000 nM | CCC(c1ccc(-c2ccc(C)cc2)cc1)n1ccnc1 (stereo unspecified) | – |
| 756 nM | Fc1ccc(-c2ccc(C(CCCl)n3ccnc3)cc2)cc1 (stereo unspecified) | inhibition at 1 µM (CYP2D6): 32%; inhibition at 1 µM (CYP1A2): 96%; inhibition at 1 µM (CYP3A4): 86%; inhibition at 1 µM (CYP2B6): 34% |
| > 5000 nM | C=CC(c1ccc(-c2ccc(F)cc2)cc1)n1ccnc1 (stereo unspecified) | – |

From ChEMBL document CHEMBL1156610, “Synthesis, biological evaluation, and molecular modeling studies of methylene imidazole substituted biaryls as inhibitors of human 17alpha-hydroxylase-17,20-lyase (CYP17)--part II: Core rigidification and influence of substituents at the methylene bridge” (Bioorg Med Chem, 2008)
